Data as given in ChEMBL document CHEMBL3877303 (J Med Chem, 2017).
One block for each molecule: values may come before it. Activity calls are given as the source filed them. The rule behind the calls is not given here.

Experiments:
[1] = target: Epithelial discoidin domain-containing receptor 1 (Homo sapiens, UniProt Q08345); test: Inhibition of human GST-tagged DDR1 cytoplasmic domain expressed in baculovirus expression system assessed as residual activity at 1 uM by KINOMEscan binding assay relative to control
[2] = Mean residence time (0 to t) in Sprague-Dawley rat at 1 mg/kg, iv; assay type: ADME, organism-based; details: in vivo
Procedure, shortened: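 Male Sprague-Dawley rats, 6-8 weeks old, fasted overnight, dosed iv or po. Jugular vein blood (~0.2 mL, heparin) sampled at 1 min to 8 h (iv) or 5 min to 24 h (po). Plasma separated by centrifugation at 2-8 °C and stored at -80 °C before analysis.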

[3] = target: T1, Mast/stem cell growth factor receptor Kit (Homo sapiens, UniProt P10721); test: Inhibition of c-KIT mediated signaling pathways assessed as reduction in ERK1/2 phosphorylation at T202/Y204 in human GISTT1 cells at 0.03 to 10 uM measured after 2 hrs by immunoblotting; assay type: cell-based
T1 sequence (P10721 whole entry): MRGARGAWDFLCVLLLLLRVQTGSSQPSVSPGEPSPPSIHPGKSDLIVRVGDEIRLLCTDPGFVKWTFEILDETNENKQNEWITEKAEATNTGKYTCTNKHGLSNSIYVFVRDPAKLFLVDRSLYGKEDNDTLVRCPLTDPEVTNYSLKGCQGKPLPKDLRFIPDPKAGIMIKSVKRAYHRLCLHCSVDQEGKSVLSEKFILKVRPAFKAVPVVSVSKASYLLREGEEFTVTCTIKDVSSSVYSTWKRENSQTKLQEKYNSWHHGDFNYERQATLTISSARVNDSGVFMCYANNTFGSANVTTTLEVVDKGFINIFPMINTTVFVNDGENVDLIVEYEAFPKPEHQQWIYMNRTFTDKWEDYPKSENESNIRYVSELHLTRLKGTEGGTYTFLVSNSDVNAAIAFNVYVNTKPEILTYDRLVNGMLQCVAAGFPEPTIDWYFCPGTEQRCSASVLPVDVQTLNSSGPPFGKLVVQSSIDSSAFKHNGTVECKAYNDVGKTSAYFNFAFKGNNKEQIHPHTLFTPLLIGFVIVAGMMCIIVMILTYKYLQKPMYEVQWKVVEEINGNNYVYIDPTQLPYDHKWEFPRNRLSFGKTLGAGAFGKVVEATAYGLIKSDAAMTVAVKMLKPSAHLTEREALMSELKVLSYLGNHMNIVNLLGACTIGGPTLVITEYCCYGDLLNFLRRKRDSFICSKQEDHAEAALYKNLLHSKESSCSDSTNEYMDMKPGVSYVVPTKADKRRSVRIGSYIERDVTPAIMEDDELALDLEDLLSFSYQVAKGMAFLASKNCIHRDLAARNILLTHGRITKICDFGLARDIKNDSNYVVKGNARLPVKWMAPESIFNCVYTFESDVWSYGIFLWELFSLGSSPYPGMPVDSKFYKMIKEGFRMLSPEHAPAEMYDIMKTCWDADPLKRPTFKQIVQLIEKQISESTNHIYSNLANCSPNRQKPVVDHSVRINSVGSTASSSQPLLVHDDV
Procedure, shortened: (§1)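 After an ice-cold PBS wash, cells were lysed in RIPA buffer (50 mM Tris pH 8.0) with protease and phosphatase inhibitors, and protein was quantified by BCA. Lysates were run on SDS-PAGE, transferred to PVDF and blocked in 5% milk/TBST. Phospho- and total proteins were probed by immunoblot with ECL detection; β-actin served as loading control.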

[4] = tested on: Mast/stem cell growth factor receptor Kit (Homo sapiens), P10721 [N822K]; test: Inhibition of Tel-fused c-KIT N822K mutant (unknown origin) expressed in BAF3 cells assessed as growth inhibition measured after 72 hrs by CellTiter-Glo or CCK8 assay; assay type: cell-based
Sequence of Mast/stem cell growth factor receptor Kit (Homo sapiens), P10721 [N822K] (P10721 whole entry N822K, the tested form may be a part): as the sequence (P10721 whole entry) above, with N822K counted along it
Procedure, shortened: (§2)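 BaF3 lines were made by retroviral transduction with kinase-fusion MSCV vectors packaged in HEK293T cells. Cells were selected with puromycin for 48 h, then selected again without IL-3 so growth depends on the introduced kinase. […] They were seeded at 1 to 2.5×10^4 cells/mL with compound dilutions and incubated 72 h. Viability was read by CellTiter-Glo luminescence or CCK-8 absorbance (450/655 nm), normalized to DMSO control; GI50 was curve-fitted from triplicate tests.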

[5] = target: Tyrosine-protein kinase Lck (Homo sapiens, UniProt P06239); test: Inhibition of recombinant C-terminal His-tagged human LCK cytoplasmic domain expressed in baculovirus expression system measured after 1 hr by FRET based Z'Lyte assay
Sequence of Tyrosine-protein kinase Lck (P06239 whole entry, the tested form may be a part): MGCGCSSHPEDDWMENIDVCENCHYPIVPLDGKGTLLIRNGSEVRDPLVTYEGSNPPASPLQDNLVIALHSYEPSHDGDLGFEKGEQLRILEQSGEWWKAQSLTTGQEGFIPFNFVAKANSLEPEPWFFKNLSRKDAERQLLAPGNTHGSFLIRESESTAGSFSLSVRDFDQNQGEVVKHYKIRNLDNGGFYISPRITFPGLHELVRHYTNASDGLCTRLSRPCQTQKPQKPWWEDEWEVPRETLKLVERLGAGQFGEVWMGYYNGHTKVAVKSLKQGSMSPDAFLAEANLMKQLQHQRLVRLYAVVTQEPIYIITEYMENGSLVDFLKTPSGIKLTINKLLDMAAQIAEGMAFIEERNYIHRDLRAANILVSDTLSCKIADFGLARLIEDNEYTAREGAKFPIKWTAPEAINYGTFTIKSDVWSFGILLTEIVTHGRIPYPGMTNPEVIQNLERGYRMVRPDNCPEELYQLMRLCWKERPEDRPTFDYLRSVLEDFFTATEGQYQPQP
Procedure, shortened: (§3)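 Z'-LYTE FRET biochemical kinase assay run by Invitrogen on selected kinases identified from binding profiling; IC50 from dose-response.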

[6] = AUC (0 to infinity) in Sprague-Dawley rat at 1 mg/kg, iv; assay type: ADME, organism-based; set-up: dose 1 mg/kg, route intravenous, time infinity; details: in vivo
Procedure, shortened: (§4)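 Male Sprague-Dawley rats aged six to eight weeks were fasted overnight and then dosed iv or orally. Blood (~0.2 mL) was drawn from the jugular vein into heparin and kept on ice. Sampling was at 1 min to 8 h for iv and 5 min to 24 h for oral. Plasma was separated by centrifugation at 2-8 °C and stored at -80 °C until analysis.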

[7] = AUC (0 to t) in Sprague-Dawley rat at 1 mg/kg, iv; assay type: ADME, organism-based; details: in vivo
Procedure, shortened: as §4

[8] = target: Platelet-derived growth factor receptor beta (Homo sapiens, UniProt P09619); test: Inhibition of recombinant His-tagged human PDGFR-beta cytoplasmic domain (558 to 1106 residues) expressed in baculovirus expression system measured after 1 hr by FRET based Z'Lyte assay
Sequence of Platelet-derived growth factor receptor beta (P09619 whole entry, the tested form may be a part): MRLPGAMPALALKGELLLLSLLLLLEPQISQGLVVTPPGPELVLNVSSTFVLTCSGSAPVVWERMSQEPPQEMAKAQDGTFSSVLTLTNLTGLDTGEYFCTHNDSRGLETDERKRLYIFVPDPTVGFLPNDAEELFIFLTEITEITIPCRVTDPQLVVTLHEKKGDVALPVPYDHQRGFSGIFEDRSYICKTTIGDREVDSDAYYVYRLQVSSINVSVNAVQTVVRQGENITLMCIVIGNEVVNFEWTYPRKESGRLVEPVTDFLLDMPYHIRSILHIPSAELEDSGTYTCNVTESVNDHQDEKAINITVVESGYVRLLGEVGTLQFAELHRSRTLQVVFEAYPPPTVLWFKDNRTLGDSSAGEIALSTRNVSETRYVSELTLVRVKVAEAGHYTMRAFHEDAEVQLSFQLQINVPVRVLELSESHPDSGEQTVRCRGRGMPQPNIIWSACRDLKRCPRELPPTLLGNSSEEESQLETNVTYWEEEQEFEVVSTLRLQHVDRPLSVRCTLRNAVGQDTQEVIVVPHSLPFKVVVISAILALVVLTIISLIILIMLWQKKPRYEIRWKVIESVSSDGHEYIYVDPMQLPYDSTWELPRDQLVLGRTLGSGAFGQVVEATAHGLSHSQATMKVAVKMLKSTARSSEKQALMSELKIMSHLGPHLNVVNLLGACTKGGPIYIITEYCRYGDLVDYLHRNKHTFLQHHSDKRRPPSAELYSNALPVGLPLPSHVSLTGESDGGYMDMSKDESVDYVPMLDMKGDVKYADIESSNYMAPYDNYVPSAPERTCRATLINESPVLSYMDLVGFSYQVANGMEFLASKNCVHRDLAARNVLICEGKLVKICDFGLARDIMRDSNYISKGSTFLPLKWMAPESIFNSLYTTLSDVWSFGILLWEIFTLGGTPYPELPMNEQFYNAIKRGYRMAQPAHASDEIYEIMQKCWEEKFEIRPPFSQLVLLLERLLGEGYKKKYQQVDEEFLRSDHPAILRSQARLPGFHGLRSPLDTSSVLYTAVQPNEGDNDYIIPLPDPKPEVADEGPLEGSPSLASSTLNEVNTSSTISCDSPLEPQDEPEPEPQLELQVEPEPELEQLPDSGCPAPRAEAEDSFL
Procedure, shortened: as §3

[9] = target: T2, BCR/ABL p210 fusion protein (Homo sapiens, UniProt A1Z199); test: Inhibition of BCR/ABL p210 fusion protein mediated signaling pathways assessed as reduction in ERK phosphorylation at T202/Y204 in human K562 cells at 0.01 to 3 uM measured after 2 hrs by immunoblotting; assay type: cell-based
T2 sequence (A1Z199 1-97): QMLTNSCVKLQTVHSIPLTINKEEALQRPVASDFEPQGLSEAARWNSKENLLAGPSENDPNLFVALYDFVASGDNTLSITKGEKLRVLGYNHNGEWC
Procedure, shortened: as §1

[10] = Half life in Sprague-Dawley rat at 10 mg/kg, po; assay type: ADME, organism-based; details: in vivo
Procedure, shortened: as §4

[11] = target: T1, Mast/stem cell growth factor receptor Kit; test: Inhibition of c-KIT mediated signaling pathways assessed as reduction in AKT phosphorylation at S473 in human GISTT1 cells at 0.03 to 10 uM measured after 2 hrs by immunoblotting; assay type: cell-based
Procedure, shortened: as §1

[12] = target: T1, Mast/stem cell growth factor receptor Kit; test: Inhibition of c-KIT mediated signaling pathways assessed as reduction in S6 phosphorylation at S235/236 in human GISTT1 cells at 0.03 to 10 uM measured after 2 hrs by immunoblotting; assay type: cell-based
Procedure, shortened: as §1

[13] = target: T1, Mast/stem cell growth factor receptor Kit; details: BaF3
[14] = target: T2, BCR/ABL p210 fusion protein; test: Inhibition of BCR/ABL p210 fusion protein mediated signaling pathways assessed as reduction in CrkL phosphorylation at Y207 in human KU812 cells at 0.01 to 3 uM measured after 2 hrs by immunoblotting; assay type: cell-based
Procedure, shortened: as §1

[15] = tested on: Mast/stem cell growth factor receptor Kit (Homo sapiens), P10721 [V559D,T670I]; test: Inhibition of Tel-fused c-KIT T670I/V559D double mutant (unknown origin) expressed in BAF3 cells assessed as growth inhibition measured after 72 hrs by CellTiter-Glo or CCK8 assay; assay type: cell-based
Sequence of Mast/stem cell growth factor receptor Kit (Homo sapiens), P10721 [V559D,T670I] (P10721 whole entry V559D/T670I, the tested form may be a part): as the sequence (P10721 whole entry) above, with V559D, T670I counted along it
Procedure, shortened: as §2

BaF3 [16] = test: Inhibition of BCR/ABL p210 fusion protein F317L mutant (unknown origin) expressed in BAF3 cells assessed as growth inhibition measured after 72 hrs by CellTiter-Glo or CCK8 assay; assay type: cell-based; details: Homo sapiens
Procedure, shortened: as §2

[17] = target: Tyrosine-protein kinase Blk (Homo sapiens, UniProt P51451); test: Inhibition of full length recombinant His-tagged human BLK cytoplasmic domain expressed in baculovirus expression system assessed as residual activity at 1 uM measured after 1 hr by FRET based Z'Lyte assay relative to control
Sequence of Tyrosine-protein kinase Blk (P51451 2-505 limits assumed): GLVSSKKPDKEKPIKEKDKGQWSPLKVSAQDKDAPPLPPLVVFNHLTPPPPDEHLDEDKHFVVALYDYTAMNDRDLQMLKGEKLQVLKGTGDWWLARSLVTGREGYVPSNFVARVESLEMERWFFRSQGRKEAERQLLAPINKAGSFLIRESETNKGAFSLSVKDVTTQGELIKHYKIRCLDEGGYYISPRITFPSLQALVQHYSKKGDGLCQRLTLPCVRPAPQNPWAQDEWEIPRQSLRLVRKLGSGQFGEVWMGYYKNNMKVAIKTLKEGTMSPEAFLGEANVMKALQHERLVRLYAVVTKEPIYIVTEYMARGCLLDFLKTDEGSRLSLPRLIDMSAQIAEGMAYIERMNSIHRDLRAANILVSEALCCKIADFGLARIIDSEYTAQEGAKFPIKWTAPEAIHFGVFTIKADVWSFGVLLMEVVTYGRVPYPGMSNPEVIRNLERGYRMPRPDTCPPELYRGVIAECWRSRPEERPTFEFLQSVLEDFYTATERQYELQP

BaF3 [18] = test: Inhibition of BCR/ABL p210 fusion protein Y253H mutant (unknown origin) expressed in BAF3 cells assessed as growth inhibition measured after 72 hrs by CellTiter-Glo or CCK8 assay; assay type: cell-based; details: Homo sapiens
Procedure, shortened: as §2

[19] = target: T2, BCR/ABL p210 fusion protein; test: Inhibition of BCR/ABL p210 fusion protein mediated signaling pathways assessed as reduction in Stat5 phosphorylation at Y694 in human K562 cells at 0.01 to 3 uM measured after 2 hrs by immunoblotting; assay type: cell-based
Procedure, shortened: as §1

[20] = target: Macrophage colony-stimulating factor 1 receptor (Homo sapiens, UniProt P07333); details: BaF3
Sequence of Macrophage colony-stimulating factor 1 receptor (P07333 whole entry): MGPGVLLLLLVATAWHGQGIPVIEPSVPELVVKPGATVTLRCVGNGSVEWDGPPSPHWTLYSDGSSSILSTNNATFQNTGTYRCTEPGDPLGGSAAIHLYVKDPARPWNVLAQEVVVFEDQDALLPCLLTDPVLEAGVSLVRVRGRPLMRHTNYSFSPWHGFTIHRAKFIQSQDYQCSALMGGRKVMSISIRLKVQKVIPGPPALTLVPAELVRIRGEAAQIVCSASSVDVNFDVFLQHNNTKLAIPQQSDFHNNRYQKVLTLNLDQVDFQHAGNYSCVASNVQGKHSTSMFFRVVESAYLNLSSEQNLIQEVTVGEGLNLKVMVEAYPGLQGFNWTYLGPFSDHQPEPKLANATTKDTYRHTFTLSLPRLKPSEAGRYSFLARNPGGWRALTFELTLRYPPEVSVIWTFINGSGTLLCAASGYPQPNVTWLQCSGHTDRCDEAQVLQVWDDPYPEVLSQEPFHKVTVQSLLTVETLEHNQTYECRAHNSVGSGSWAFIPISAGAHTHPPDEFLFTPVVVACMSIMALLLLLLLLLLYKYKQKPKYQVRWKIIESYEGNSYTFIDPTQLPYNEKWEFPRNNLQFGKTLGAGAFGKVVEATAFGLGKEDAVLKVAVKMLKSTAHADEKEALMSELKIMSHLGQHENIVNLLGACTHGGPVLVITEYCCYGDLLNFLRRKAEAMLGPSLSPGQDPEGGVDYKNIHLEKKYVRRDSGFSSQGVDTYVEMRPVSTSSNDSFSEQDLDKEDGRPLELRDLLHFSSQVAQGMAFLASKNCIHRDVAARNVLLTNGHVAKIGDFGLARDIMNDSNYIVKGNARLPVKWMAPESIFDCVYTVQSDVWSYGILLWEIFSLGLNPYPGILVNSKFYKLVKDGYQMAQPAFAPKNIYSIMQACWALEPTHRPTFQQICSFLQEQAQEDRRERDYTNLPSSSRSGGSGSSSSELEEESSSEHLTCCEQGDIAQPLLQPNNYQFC

[21] = target: T1, Mast/stem cell growth factor receptor Kit; details: 1 uM
[22] = Cell cycle arrest in human GIST882 cells assessed as accumulation at G0/G1 phase at 1 uM after 48 hrs by propidium iodide/RNase staining based flow cytometry; assay type: functional
Procedure, shortened: (§5)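 Cells were exposed to serially diluted compound, then fixed in cold 70% ethanol overnight at -20 °C. They were stained with PI/RNase buffer for DNA-content cell-cycle analysis.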

[23] = Cell cycle arrest in human KU812 cells assessed as accumulation at G0/G1 phase at 1 uM after 12 hrs by propidium iodide/RNase staining based flow cytometry; assay type: functional
Procedure, shortened: as §5

[24] = Cell cycle arrest in human MEG01 cells assessed as accumulation at G0/G1 phase at 1 uM after 24 hrs by propidium iodide/RNase staining based flow cytometry; assay type: functional; details: MEG-01
Procedure, shortened: as §5

[25] = target: T1, Mast/stem cell growth factor receptor Kit; details: 1 uM; remark: listed apart in the source

- Activity [1]: 0.35%
- MRT last [2]: 1.93 h
- inhibition [3]: Active
- GI50 [4]: 0.124 µM
- IC50 [5]: 0.012 µM
- AUC(0-inf) [6]: 558 ng·h/mL
- AUC(0-t) [7]: 510 ng·h/mL
- IC50 [8]: 0.08 µM
- inhibition [9]: Active
- half-life [10]: 2.83 h
- inhibition [11]: Active
- inhibition [12]: Active
- GI50 [13]: 0.149 µM
- inhibition [14]: Active
- GI50 [15]: 1.01 µM
- GI50 (BaF3 [16]): 0.67 µM
- Activity [17]: 0.45%
- GI50 (BaF3 [18]): 1.67 µM
- inhibition [19]: Active
- GI50 [20]: 0.162 µM
SMILES: Cc1ccc(C(=O)N2CCC(Oc3cc(NC(=O)c4ccc(CN5CCN(C)CC5)c(C(F)(F)F)c4)ccc3C)CC2)cn1

- inhibition [21]: Active
- inhibition [25]: Active
SMILES: Cc1ccc(NC(=O)c2ccc(CN3CCN(C)CC3)cc2)cc1Nc1nccc(-c2cccnc2)n1 [IMATINIB]
- Activity [22]: Active
- Activity [23]: Active
- Activity [24]: Active
